Calls of active or inactive are those of the source. No cut-off for these calls is given here.
Assays:
[1] = target: T1, D(4) dopamine receptor (Homo sapiens) (UniProt P21917); assay: Inhibition of [3H]spiperone binding to human Dopamine receptor D4.2 stably transfected in human embryonic kidney […] cells at 100 nM
T1 sequence (whole entry): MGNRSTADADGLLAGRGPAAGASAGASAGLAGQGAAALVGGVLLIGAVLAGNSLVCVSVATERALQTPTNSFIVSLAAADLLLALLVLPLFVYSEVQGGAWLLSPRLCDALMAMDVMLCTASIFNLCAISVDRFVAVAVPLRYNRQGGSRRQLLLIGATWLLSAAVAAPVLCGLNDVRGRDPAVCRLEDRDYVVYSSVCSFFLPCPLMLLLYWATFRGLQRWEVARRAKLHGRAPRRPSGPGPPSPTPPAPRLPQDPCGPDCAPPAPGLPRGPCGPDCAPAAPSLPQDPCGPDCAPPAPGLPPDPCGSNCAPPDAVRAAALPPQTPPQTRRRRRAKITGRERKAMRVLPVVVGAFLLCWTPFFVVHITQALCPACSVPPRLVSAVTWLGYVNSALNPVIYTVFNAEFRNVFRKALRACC

[2] = target: T2, Adrenergic receptor alpha-1 (Rattus norvegicus) (UniProt P15823+P23944+P43140); assay: Inhibition of 7-methoxy-[3H]-prazosin binding to Alpha-1 adrenergic receptor in rat frontal cortex tissue at 100 nM; IA denotes inactive
[3] = target: T3, D(2) dopamine receptor (Homo sapiens, UniProt P14416); assay: Inhibition of [3H]spiperone binding to human Dopamine receptor D2S stably transfected in GH4C1 (rat pituitary) cells at 100 nM; IA denotes inactive; settings: Pituitary gland cell
T3 sequence (P14416 whole entry): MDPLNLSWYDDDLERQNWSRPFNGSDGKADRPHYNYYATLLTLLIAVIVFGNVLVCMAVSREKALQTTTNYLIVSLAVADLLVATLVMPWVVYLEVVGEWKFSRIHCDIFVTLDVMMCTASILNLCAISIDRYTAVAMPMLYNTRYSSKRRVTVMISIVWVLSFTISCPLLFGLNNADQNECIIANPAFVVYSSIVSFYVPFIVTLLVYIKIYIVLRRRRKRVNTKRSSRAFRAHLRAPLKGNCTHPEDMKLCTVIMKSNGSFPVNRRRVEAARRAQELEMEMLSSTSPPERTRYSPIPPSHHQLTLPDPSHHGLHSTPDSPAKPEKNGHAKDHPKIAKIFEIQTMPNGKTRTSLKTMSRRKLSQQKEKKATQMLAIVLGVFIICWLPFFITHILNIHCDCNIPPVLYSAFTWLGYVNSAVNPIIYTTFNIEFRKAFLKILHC

[4] = target: T3, D(2) dopamine receptor; assay: Ability to displace [3H]spiperone from human Dopamine receptor D2S stably transfected in GH4C1 (rat pituitary) cells; type: cell-based, Pituitary gland cell
Summary of the method: (§1)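 Radioligand binding on stably transfected cell lines: hD4 (D4.2 subtype) in HEK […] cells and hD2 (short isoform) in GH4C1 rat pituitary cells. Ki derived by Cheng–Prusoff transformation, reported as mean of at least two determinations ± SEM.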

[5] = target: T4, Adrenergic receptor alpha-1 (Rattus norvegicus, UniProt P15823+P23944+P43140); assay: Binding affinity towards Alpha-1 adrenergic receptor using 7-methoxy-[3H]-prazosin as radioligand in rat frontal cortex tissue; type: tissue-based
T4 sequence (P15823 whole entry): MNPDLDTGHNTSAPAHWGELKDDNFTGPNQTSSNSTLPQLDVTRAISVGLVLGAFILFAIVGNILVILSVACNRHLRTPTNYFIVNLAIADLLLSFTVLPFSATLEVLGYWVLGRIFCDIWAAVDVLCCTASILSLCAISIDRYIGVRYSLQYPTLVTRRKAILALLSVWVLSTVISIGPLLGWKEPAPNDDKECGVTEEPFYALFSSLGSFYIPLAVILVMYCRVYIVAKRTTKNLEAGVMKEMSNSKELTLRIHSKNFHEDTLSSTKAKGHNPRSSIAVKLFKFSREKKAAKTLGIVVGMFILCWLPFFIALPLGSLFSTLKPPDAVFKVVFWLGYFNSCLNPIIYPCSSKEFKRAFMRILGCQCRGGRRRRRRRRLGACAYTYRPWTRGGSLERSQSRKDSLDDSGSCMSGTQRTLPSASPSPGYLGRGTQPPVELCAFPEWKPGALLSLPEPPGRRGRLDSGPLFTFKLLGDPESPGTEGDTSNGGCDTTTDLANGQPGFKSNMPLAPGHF
T4 sequence (P23944 whole entry): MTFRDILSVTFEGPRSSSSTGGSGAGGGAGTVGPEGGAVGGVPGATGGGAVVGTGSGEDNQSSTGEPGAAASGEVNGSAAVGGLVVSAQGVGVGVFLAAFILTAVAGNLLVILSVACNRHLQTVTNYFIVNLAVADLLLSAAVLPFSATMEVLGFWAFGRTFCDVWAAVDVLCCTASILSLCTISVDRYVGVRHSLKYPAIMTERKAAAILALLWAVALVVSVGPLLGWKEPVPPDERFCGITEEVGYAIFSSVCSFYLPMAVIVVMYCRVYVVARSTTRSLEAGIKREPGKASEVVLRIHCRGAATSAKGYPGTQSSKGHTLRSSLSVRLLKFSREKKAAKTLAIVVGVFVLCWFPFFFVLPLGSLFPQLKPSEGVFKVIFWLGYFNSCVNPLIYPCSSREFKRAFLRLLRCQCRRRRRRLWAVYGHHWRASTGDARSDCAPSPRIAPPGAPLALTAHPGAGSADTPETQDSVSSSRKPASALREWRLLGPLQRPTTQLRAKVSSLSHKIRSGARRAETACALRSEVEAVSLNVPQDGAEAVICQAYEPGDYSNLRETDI
T4 sequence (P43140 whole entry): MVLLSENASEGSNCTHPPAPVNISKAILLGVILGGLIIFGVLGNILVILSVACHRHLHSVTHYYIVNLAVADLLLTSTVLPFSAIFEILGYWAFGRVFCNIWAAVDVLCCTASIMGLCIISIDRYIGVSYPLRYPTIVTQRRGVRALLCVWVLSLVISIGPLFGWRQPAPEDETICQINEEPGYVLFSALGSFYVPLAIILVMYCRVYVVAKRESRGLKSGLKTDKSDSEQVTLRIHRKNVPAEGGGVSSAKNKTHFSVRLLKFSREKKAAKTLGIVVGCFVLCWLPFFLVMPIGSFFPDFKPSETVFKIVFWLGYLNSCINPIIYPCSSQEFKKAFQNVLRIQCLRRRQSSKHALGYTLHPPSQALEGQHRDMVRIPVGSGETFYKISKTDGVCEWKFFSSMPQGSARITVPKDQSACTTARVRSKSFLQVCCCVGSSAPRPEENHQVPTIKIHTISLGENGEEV
Summary of the method: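 Rat frontal cortex tissue as α1 receptor source, 7-methoxy-[3H]-prazosin as radioligand, clozapine as reference. Ki obtained by Cheng–Prusoff transformation; mean of at least two determinations ± SEM.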

[6] = target: T5, D(4) dopamine receptor (Homo sapiens, UniProt P21917); assay: Ability to displace [3H]spiperone from human Dopamine receptor D4.2 stably transfected in human embryonic kidney […] cells
T5 sequence (P21917 whole entry): T1 sequence (whole entry)
Summary of the method: as §1

[7] = target: T5, D(4) dopamine receptor; assay: Inhibitory concentration required to reverse the dopamine inhibition of forskolin-stimulated adenyl cyclase activity in CHO cells stably expressing hD4 receptor; type: functional, cell-based
[8] = target: T2, Adrenergic receptor alpha-1 (Rattus norvegicus); assay: Inhibition of 7-methoxy-[3H]-prazosin binding to Alpha-1 adrenergic receptor in rat frontal cortex tissue at 100 nM
[9] = target: T3, D(2) dopamine receptor; assay: Inhibition of [3H]spiperone binding to human Dopamine receptor D2S stably transfected in GH4C1 (rat pituitary) cells at 100 nM; settings: Pituitary gland cell

With `O=S(=O)(N[C@H]1CCN(Cc2ccccc2)C1)c1ccc(-c2cccs2)cc1` the inhibition [1] was 13%, the inhibition [2] was “inactive” and the inhibition [3] was “inactive”.
`O=C(N[C@H]1CCN(Cc2ccccc2)C1)c1cccc(-c2ccsc2)c1` gave a Ki [4] of 70 nM, a Ki [5] of 140 nM and a Ki [6] of 2 nM.
`O=C(N[C@@H]1CCN(Cc2ccccc2)C1)c1ccc(-c2cccs2)cc1` gave a Ki [4] of 1500 nM, a Ki [5] of 330 nM and a Ki [6] of 24 nM.
`O=C(NC1CCN(Cc2ccccc2)C1)c1ccc(-c2ccccc2)cc1` (configuration not stated) showed a Ki [4] of 600 nM, an IC50 [7] of 1500 nM and a Ki [6] of 3 nM.
`Nc1cccc(-c2ccc(C(=O)NC3CCN(Cc4ccccc4)C3)cc2)c1` (configuration not stated) gave a Ki [4] of 5000 nM and a Ki [6] of 24 nM.
With `O=C(N[C@H]1CCN(Cc2ccccc2)C1)c1cccc(-c2cccs2)c1` the Ki [4] was 60 nM, the Ki [5] was 160 nM and the Ki [6] was 1.5 nM.
In the case of `O=C(NC1CCN(Cc2ccccc2)C1)c1cccc(-c2ccccc2)c1` (configuration not stated), the Ki [4] is reported as 150 nM and the Ki [6] is reported as 4 nM.
With `O=C(NC1CCN(Cc2ccccc2)C1)c1ccc(-c2ccc(Cl)cc2)cc1` (configuration not stated) the Ki [4] was 2600 nM and the Ki [6] was 5 nM.
With `O=Cc1ccccc1-c1ccc(C(=O)NC2CCN(Cc3ccccc3)C2)cc1` (configuration not stated) the Ki [4] was 3100 nM and the Ki [6] was 36 nM.
`O=C(NC1CCN(Cc2ccccc2)C1)c1ccc(-c2ccsc2)cc1` (configuration not stated) showed a Ki [4] of 1200 nM and a Ki [6] of 2 nM.
`O=C(N[C@H]1CCN(Cc2ccccc2)C1)c1ccc(-c2ccsc2)cc1` showed a Ki [4] of 1000 nM, a Ki [5] of 610 nM and a Ki [6] of 2 nM.
`O=C(NC1CCN(Cc2ccccc2)C1)c1ccc(-c2ccc(F)cc2)cc1` (configuration not stated) showed a Ki [4] of 120 nM and a Ki [6] of 8 nM.
With `O=C(N[C@@H]1CCN(Cc2ccccc2)C1)c1cccc(-c2ccsc2)c1` the Ki [4] was 94 nM, the Ki [5] was 170 nM and the Ki [6] was 3.4 nM.
With `O=C(NC1CCN(Cc2ccccc2)C1)c1ccc(-c2cccs2)cc1` (configuration not stated) the Ki [4] was 840 nM and the Ki [6] was 3 nM.
`CN(C(=O)c1ccc(-c2ccsc2)cc1)[C@H]1CCN(Cc2ccccc2)C1` was tested, and the inhibition [1] was 40%, the inhibition [8] was 0.29% and the inhibition [9] was 7.4%.
`O=C(NC1CCN(Cc2ccccc2)C1)c1ccc(-c2cccc(F)c2)cc1` (configuration not stated) showed a Ki [4] of 4000 nM and a Ki [6] of 17 nM.
Work on `O=C(N[C@H]1CCN(Cc2ccccc2)C1)c1ccc(-c2cccs2)cc1` yielded a Ki [4] of 980 nM, a Ki [5] of 1200 nM and a Ki [6] of 3 nM.
`CSc1ccc(-c2ccc(C(=O)NC3CCN(Cc4ccccc4)C3)cc2)cc1` (configuration not stated) was tested, and the Ki [4] was 4000 nM and the Ki [6] was 17 nM.
With `O=C(NC1CCN(Cc2ccccc2)C1)c1ccc(-c2ccc(C(F)(F)F)cc2)cc1` (configuration not stated) the Ki [4] was 8000 nM and the Ki [6] was 17 nM.
Work on `O=C(N[C@@H]1CCN(Cc2ccccc2)C1)c1ccc(-c2ccsc2)cc1` yielded a Ki [4] of 900 nM, a Ki [5] of 170 nM and a Ki [6] of 18 nM.
With `O=Cc1ccc(-c2ccc(C(=O)NC3CCN(Cc4ccccc4)C3)cc2)cc1` (configuration not stated) the Ki [4] was 3700 nM and the Ki [6] was 70 nM.

Source: ChEMBL document CHEMBL1137866, “N-(1-Benzylpyrrolidin-3-yl)arylbenzamides as potent and selective human dopamine D4 antagonists” (Bioorg Med Chem Lett, 2004)
